Source: PMC3653324 (Translational stroke research, 2012)

Tested on: H4IIE cells
Assay: CeeTox membrane toxicity
Details: 24 hr, α-GST leakage

| Compound | MemTox TC50 |
| --- | --- |
| COc1cc(-c2ccc(O)c(O)c2)nc2ccccc12 [CSMC-12, 4-methoxy-2-(3,4-dihydroxyphenyl)quinoline] | >300 µM |
| COc1cc(-c2oc3cc(C)c(C)cc3c(=O)c2O)ccc1O [CSMC-15, 6,7-dimethyl-3,4'-dihydroxy-3'-methoxyflavone] | >300 µM |
| CCOc1cc(-c2ccc(O)c(O)c2)nc2ccccc12 [CSMC-16, 4-ethoxy-2-(3,4-dihydroxyphenyl)quinoline] | >300 µM |
| CC(C)Oc1cc(-c2ccc(O)c(O)c2)nc2ccccc12 [CSMC-17, 4-isopropoxy-2-(3,4-dihydroxyphenyl)quinoline] | >300 µM |

Biological target: CYP3A4 (Homo sapiens, UniProt P08684)
Sequence (P08684 2-503): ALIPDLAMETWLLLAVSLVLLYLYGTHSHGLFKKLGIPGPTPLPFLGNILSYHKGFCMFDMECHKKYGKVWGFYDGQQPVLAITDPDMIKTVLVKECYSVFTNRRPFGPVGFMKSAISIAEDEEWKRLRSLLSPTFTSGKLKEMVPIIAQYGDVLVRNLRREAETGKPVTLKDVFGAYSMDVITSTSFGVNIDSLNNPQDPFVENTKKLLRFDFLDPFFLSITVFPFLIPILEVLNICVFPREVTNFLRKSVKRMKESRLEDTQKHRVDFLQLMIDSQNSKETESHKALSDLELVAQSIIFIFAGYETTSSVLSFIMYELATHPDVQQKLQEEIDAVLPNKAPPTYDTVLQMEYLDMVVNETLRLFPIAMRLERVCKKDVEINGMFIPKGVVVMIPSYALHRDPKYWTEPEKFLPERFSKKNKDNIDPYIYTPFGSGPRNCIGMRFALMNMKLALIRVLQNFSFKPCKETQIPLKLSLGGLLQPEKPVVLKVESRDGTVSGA
Assay: Cloe Screen Cytochrome P450 Inhibition assay
Type: in vitro ADME
Details: not given

| Compound | IC50 |
| --- | --- |
| COc1cc(-c2ccc(O)c(O)c2)nc2ccccc12 [CSMC-12, 4-methoxy-2-(3,4-dihydroxyphenyl)quinoline] | > 10 µM |
| COc1cc(-c2oc3cc(C)c(C)cc3c(=O)c2O)ccc1O [CSMC-15, 6,7-dimethyl-3,4'-dihydroxy-3'-methoxyflavone] | > 10 µM |
| CCOc1cc(-c2ccc(O)c(O)c2)nc2ccccc12 [CSMC-16, 4-ethoxy-2-(3,4-dihydroxyphenyl)quinoline] | > 10 µM |
| CC(C)Oc1cc(-c2ccc(O)c(O)c2)nc2ccccc12 [CSMC-17, 4-isopropoxy-2-(3,4-dihydroxyphenyl)quinoline] | > 10 µM |

Tested on: Caspase 3
Assay: CeeTox apoptosis
Type: cell-based, rat
Details: H4IIE cells, dose at which the index was seen

| Compound | Caspase 3 Activity (Index/Dose): dose |
| --- | --- |
| COc1cc(-c2oc3cc(C)c(C)cc3c(=O)c2O)ccc1O [CSMC-15, 6,7-dimethyl-3,4'-dihydroxy-3'-methoxyflavone] | 300 |

Same assay, conditions: H4IIE cells, index of RFU

| Compound | Caspase 3 Activity (Index/Dose): index |
| --- | --- |
| COc1cc(-c2oc3cc(C)c(C)cc3c(=O)c2O)ccc1O [CSMC-15, 6,7-dimethyl-3,4'-dihydroxy-3'-methoxyflavone] | 1 (0–200 = 1) |

Tested on: S. typhimurium TA989
Assay: Ames test for mutagenicity, frame-shift strain
Type: cell-based
Details: first TA98 column, with S9, up to 10 μM

| Compound | TA98+S9 |
| --- | --- |
| COc1cc(-c2ccc(O)c(O)c2)nc2ccccc12 [CSMC-12, 4-methoxy-2-(3,4-dihydroxyphenyl)quinoline] | Negative (Not mutagenic < 10 μM (NEGATIVE)) |
| COc1cc(-c2oc3cc(C)c(C)cc3c(=O)c2O)ccc1O [CSMC-15, 6,7-dimethyl-3,4'-dihydroxy-3'-methoxyflavone] | Negative (Not mutagenic < 10 μM (NEGATIVE)) |
| CCOc1cc(-c2ccc(O)c(O)c2)nc2ccccc12 [CSMC-16, 4-ethoxy-2-(3,4-dihydroxyphenyl)quinoline] | Negative (Not mutagenic < 10 μM (NEGATIVE)) |
| CC(C)Oc1cc(-c2ccc(O)c(O)c2)nc2ccccc12 [CSMC-17, 4-isopropoxy-2-(3,4-dihydroxyphenyl)quinoline] | Negative (Not mutagenic < 10 μM (NEGATIVE)) |

Same assay, conditions: first TA98 column, without S9, up to 10 μM

| Compound | TA98−S9 |
| --- | --- |
| COc1cc(-c2ccc(O)c(O)c2)nc2ccccc12 [CSMC-12, 4-methoxy-2-(3,4-dihydroxyphenyl)quinoline] | Negative (Not mutagenic < 10 μM (NEGATIVE)) |
| COc1cc(-c2oc3cc(C)c(C)cc3c(=O)c2O)ccc1O [CSMC-15, 6,7-dimethyl-3,4'-dihydroxy-3'-methoxyflavone] | Negative (Not mutagenic < 10 μM (NEGATIVE)) |
| CCOc1cc(-c2ccc(O)c(O)c2)nc2ccccc12 [CSMC-16, 4-ethoxy-2-(3,4-dihydroxyphenyl)quinoline] | Negative (Not mutagenic < 10 μM (NEGATIVE)) |
| CC(C)Oc1cc(-c2ccc(O)c(O)c2)nc2ccccc12 [CSMC-17, 4-isopropoxy-2-(3,4-dihydroxyphenyl)quinoline] | Negative (Not mutagenic < 10 μM (NEGATIVE)) |

Biological target: CYP2C19 (Homo sapiens, UniProt P33261)
Sequence (P33261 whole entry): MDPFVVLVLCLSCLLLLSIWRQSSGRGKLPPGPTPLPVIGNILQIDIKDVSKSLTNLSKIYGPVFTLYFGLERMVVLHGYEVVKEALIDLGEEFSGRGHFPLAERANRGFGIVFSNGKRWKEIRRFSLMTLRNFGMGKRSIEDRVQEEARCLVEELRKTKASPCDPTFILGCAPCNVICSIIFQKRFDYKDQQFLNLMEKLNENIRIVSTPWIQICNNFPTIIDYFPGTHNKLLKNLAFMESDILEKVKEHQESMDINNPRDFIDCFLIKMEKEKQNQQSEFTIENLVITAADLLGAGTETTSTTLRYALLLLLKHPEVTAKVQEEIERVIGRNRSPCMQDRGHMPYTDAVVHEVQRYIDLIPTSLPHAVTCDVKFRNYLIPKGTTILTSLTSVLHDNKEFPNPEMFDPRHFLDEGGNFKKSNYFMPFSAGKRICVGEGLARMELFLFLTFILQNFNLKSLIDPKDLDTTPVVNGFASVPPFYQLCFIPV
Assay: Cloe Screen Cytochrome P450 Inhibition assay
Type: in vitro ADME
Details: not given

| Compound | IC50 |
| --- | --- |
| COc1cc(-c2ccc(O)c(O)c2)nc2ccccc12 [CSMC-12, 4-methoxy-2-(3,4-dihydroxyphenyl)quinoline] | > 10 µM |
| COc1cc(-c2oc3cc(C)c(C)cc3c(=O)c2O)ccc1O [CSMC-15, 6,7-dimethyl-3,4'-dihydroxy-3'-methoxyflavone] | > 10 µM |
| CCOc1cc(-c2ccc(O)c(O)c2)nc2ccccc12 [CSMC-16, 4-ethoxy-2-(3,4-dihydroxyphenyl)quinoline] | > 10 µM |
| CC(C)Oc1cc(-c2ccc(O)c(O)c2)nc2ccccc12 [CSMC-17, 4-isopropoxy-2-(3,4-dihydroxyphenyl)quinoline] | > 10 µM |

Biological target: CYP2D6 (Homo sapiens, UniProt P10635)
Sequence (P10635 whole entry): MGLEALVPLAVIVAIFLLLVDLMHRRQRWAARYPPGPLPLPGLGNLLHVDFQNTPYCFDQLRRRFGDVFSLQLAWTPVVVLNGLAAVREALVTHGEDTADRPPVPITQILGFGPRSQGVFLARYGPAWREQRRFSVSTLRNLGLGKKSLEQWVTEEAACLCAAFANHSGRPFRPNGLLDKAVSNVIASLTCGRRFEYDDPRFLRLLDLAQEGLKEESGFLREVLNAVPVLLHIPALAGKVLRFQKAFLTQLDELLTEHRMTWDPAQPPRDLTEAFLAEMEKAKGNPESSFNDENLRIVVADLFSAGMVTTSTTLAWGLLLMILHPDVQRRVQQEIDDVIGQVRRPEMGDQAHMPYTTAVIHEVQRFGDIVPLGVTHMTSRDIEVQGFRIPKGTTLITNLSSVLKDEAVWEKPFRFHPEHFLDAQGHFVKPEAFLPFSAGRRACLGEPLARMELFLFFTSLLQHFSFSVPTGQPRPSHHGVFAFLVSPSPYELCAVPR
Assay: Cloe Screen Cytochrome P450 Inhibition assay
Type: in vitro ADME
Details: not given
Method in brief: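 Run blinded. […] Metabolite formation was monitored by LC-MS/MS. IC50 was calculated from the decrease in metabolite formation relative to vehicle control. Quinidine served as positive control inhibitor.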

| Compound | IC50 |
| --- | --- |
| COc1cc(-c2ccc(O)c(O)c2)nc2ccccc12 [CSMC-12, 4-methoxy-2-(3,4-dihydroxyphenyl)quinoline] | > 10 µM |
| COc1cc(-c2oc3cc(C)c(C)cc3c(=O)c2O)ccc1O [CSMC-15, 6,7-dimethyl-3,4'-dihydroxy-3'-methoxyflavone] | > 10 µM |
| CCOc1cc(-c2ccc(O)c(O)c2)nc2ccccc12 [CSMC-16, 4-ethoxy-2-(3,4-dihydroxyphenyl)quinoline] | > 10 µM |
| CC(C)Oc1cc(-c2ccc(O)c(O)c2)nc2ccccc12 [CSMC-17, 4-isopropoxy-2-(3,4-dihydroxyphenyl)quinoline] | > 10 µM |

Tested on: H4IIE cells
Assay: CeeTox cellular ATP content
Details: 24 hr

| Compound | ATP TC50 |
| --- | --- |
| COc1cc(-c2ccc(O)c(O)c2)nc2ccccc12 [CSMC-12, 4-methoxy-2-(3,4-dihydroxyphenyl)quinoline] | 223 µM |
| COc1cc(-c2oc3cc(C)c(C)cc3c(=O)c2O)ccc1O [CSMC-15, 6,7-dimethyl-3,4'-dihydroxy-3'-methoxyflavone] | 78 µM |
| CCOc1cc(-c2ccc(O)c(O)c2)nc2ccccc12 [CSMC-16, 4-ethoxy-2-(3,4-dihydroxyphenyl)quinoline] | 162 µM |
| CC(C)Oc1cc(-c2ccc(O)c(O)c2)nc2ccccc12 [CSMC-17, 4-isopropoxy-2-(3,4-dihydroxyphenyl)quinoline] | 217 µM |

Biological target: CYP2C9 (Homo sapiens, UniProt P11712)
Sequence (P11712 whole entry): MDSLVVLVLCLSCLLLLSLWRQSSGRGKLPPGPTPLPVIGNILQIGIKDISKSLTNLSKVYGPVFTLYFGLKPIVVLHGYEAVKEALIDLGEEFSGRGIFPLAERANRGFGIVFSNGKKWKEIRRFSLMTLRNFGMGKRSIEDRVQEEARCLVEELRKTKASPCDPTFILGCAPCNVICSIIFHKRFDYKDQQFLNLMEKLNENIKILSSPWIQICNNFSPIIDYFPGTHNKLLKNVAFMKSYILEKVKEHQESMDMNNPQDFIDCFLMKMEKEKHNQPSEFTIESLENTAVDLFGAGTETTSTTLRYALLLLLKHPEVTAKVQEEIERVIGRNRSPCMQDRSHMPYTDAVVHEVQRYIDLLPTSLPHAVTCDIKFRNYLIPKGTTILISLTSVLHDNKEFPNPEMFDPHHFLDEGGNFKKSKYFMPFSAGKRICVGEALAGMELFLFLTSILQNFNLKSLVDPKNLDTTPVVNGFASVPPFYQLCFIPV
Assay: Cloe Screen Cytochrome P450 Inhibition assay
Type: in vitro ADME
Details: not given

| Compound | IC50 |
| --- | --- |
| COc1cc(-c2ccc(O)c(O)c2)nc2ccccc12 [CSMC-12, 4-methoxy-2-(3,4-dihydroxyphenyl)quinoline] | > 10 µM |
| COc1cc(-c2oc3cc(C)c(C)cc3c(=O)c2O)ccc1O [CSMC-15, 6,7-dimethyl-3,4'-dihydroxy-3'-methoxyflavone] | > 10 µM |
| CCOc1cc(-c2ccc(O)c(O)c2)nc2ccccc12 [CSMC-16, 4-ethoxy-2-(3,4-dihydroxyphenyl)quinoline] | > 10 µM |
| CC(C)Oc1cc(-c2ccc(O)c(O)c2)nc2ccccc12 [CSMC-17, 4-isopropoxy-2-(3,4-dihydroxyphenyl)quinoline] | > 10 µM |

Tested on: 8-Isoprostane (8-ISO)
Assay: CeeTox lipid peroxidation measured as 8-isoprostane
Details: H4IIE cells, 8-ISO score

| Compound | Membrane Lipid Peroxidation |
| --- | --- |
| COc1cc(-c2ccc(O)c(O)c2)nc2ccccc12 [CSMC-12, 4-methoxy-2-(3,4-dihydroxyphenyl)quinoline] | 1 (1 = Modest increase with maximum values ≤ 15 pg/mL) |
| COc1cc(-c2oc3cc(C)c(C)cc3c(=O)c2O)ccc1O [CSMC-15, 6,7-dimethyl-3,4'-dihydroxy-3'-methoxyflavone] | 0 |
| CCOc1cc(-c2ccc(O)c(O)c2)nc2ccccc12 [CSMC-16, 4-ethoxy-2-(3,4-dihydroxyphenyl)quinoline] | 0 |
| CC(C)Oc1cc(-c2ccc(O)c(O)c2)nc2ccccc12 [CSMC-17, 4-isopropoxy-2-(3,4-dihydroxyphenyl)quinoline] | 0 |

Tested on: H4IIE cells
Assay: CeeTox cell mass
Details: 24 hr

| Compound | Cell Mass TC50 |
| --- | --- |
| COc1cc(-c2ccc(O)c(O)c2)nc2ccccc12 [CSMC-12, 4-methoxy-2-(3,4-dihydroxyphenyl)quinoline] | 208 µM |
| COc1cc(-c2oc3cc(C)c(C)cc3c(=O)c2O)ccc1O [CSMC-15, 6,7-dimethyl-3,4'-dihydroxy-3'-methoxyflavone] | 79 µM |
| CCOc1cc(-c2ccc(O)c(O)c2)nc2ccccc12 [CSMC-16, 4-ethoxy-2-(3,4-dihydroxyphenyl)quinoline] | 215 µM |
| CC(C)Oc1cc(-c2ccc(O)c(O)c2)nc2ccccc12 [CSMC-17, 4-isopropoxy-2-(3,4-dihydroxyphenyl)quinoline] | 241 µM |

Biological target: T1, CYP1A2 (Homo sapiens, UniProt P05177)
T1 sequence (P05177 1-516): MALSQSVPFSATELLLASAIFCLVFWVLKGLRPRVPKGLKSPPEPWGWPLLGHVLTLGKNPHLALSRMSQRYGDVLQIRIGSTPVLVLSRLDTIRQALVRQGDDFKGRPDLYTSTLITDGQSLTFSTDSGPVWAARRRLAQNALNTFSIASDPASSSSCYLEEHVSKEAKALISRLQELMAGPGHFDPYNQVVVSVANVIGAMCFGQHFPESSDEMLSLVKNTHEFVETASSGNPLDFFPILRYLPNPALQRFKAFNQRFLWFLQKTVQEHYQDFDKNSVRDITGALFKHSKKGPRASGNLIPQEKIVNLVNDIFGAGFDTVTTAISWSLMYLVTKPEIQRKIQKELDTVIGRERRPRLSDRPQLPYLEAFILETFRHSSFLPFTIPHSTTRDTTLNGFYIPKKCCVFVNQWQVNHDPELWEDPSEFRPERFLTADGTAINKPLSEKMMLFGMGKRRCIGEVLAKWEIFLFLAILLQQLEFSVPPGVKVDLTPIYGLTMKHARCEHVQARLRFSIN
Assay: Cloe Screen Cytochrome P450 Inhibition assay
Type: in vitro ADME
Details: not given

| Compound | IC50 |
| --- | --- |
| COc1cc(-c2ccc(O)c(O)c2)nc2ccccc12 [CSMC-12, 4-methoxy-2-(3,4-dihydroxyphenyl)quinoline] | 3.7 µM |
| COc1cc(-c2oc3cc(C)c(C)cc3c(=O)c2O)ccc1O [CSMC-15, 6,7-dimethyl-3,4'-dihydroxy-3'-methoxyflavone] | > 25 µM |
| CCOc1cc(-c2ccc(O)c(O)c2)nc2ccccc12 [CSMC-16, 4-ethoxy-2-(3,4-dihydroxyphenyl)quinoline] | 3.99 µM |
| CC(C)Oc1cc(-c2ccc(O)c(O)c2)nc2ccccc12 [CSMC-17, 4-isopropoxy-2-(3,4-dihydroxyphenyl)quinoline] | 7.49 µM |

Same assay, conditions: classified from IC50

| Compound | CYP1A2 inhibition classification |
| --- | --- |
| COc1cc(-c2ccc(O)c(O)c2)nc2ccccc12 [CSMC-12, 4-methoxy-2-(3,4-dihydroxyphenyl)quinoline] | moderate inhibition |
| CCOc1cc(-c2ccc(O)c(O)c2)nc2ccccc12 [CSMC-16, 4-ethoxy-2-(3,4-dihydroxyphenyl)quinoline] | moderate inhibition |
| CC(C)Oc1cc(-c2ccc(O)c(O)c2)nc2ccccc12 [CSMC-17, 4-isopropoxy-2-(3,4-dihydroxyphenyl)quinoline] | moderate inhibition |

Tested on: P-glycoprotein (PgP)
Assay: P-glycoprotein
Type: cell-based, rat
Details: H4IIE cells, MTT, 24 hr, single exposure concentration (20 or 50 μM), without CSA

| Compound | % Control(Compound) |
| --- | --- |
| COc1cc(-c2ccc(O)c(O)c2)nc2ccccc12 [CSMC-12, 4-methoxy-2-(3,4-dihydroxyphenyl)quinoline] | 85.9 % Control |
| COc1cc(-c2oc3cc(C)c(C)cc3c(=O)c2O)ccc1O [CSMC-15, 6,7-dimethyl-3,4'-dihydroxy-3'-methoxyflavone] | 70.8 % Control |
| CCOc1cc(-c2ccc(O)c(O)c2)nc2ccccc12 [CSMC-16, 4-ethoxy-2-(3,4-dihydroxyphenyl)quinoline] | 81.3 % Control |
| CC(C)Oc1cc(-c2ccc(O)c(O)c2)nc2ccccc12 [CSMC-17, 4-isopropoxy-2-(3,4-dihydroxyphenyl)quinoline] | 80.8 % Control |

Tested on: Intracellular glutathione (GSH)
Assay: CeeTox intracellular glutathione
Details: H4IIE cells

| Compound | Total GSH TC50 |
| --- | --- |
| COc1cc(-c2ccc(O)c(O)c2)nc2ccccc12 [CSMC-12, 4-methoxy-2-(3,4-dihydroxyphenyl)quinoline] | >300 µM |
| COc1cc(-c2oc3cc(C)c(C)cc3c(=O)c2O)ccc1O [CSMC-15, 6,7-dimethyl-3,4'-dihydroxy-3'-methoxyflavone] | 76 µM |
| CCOc1cc(-c2ccc(O)c(O)c2)nc2ccccc12 [CSMC-16, 4-ethoxy-2-(3,4-dihydroxyphenyl)quinoline] | 243 µM |
| CC(C)Oc1cc(-c2ccc(O)c(O)c2)nc2ccccc12 [CSMC-17, 4-isopropoxy-2-(3,4-dihydroxyphenyl)quinoline] | 295 µM |

Tested on: H4IIE cells
Assay: not given
Type: cell-based
Details: 24 hr

| Compound | MTT TC50 |
| --- | --- |
| COc1cc(-c2ccc(O)c(O)c2)nc2ccccc12 [CSMC-12, 4-methoxy-2-(3,4-dihydroxyphenyl)quinoline] | 293 µM |
| COc1cc(-c2oc3cc(C)c(C)cc3c(=O)c2O)ccc1O [CSMC-15, 6,7-dimethyl-3,4'-dihydroxy-3'-methoxyflavone] | 74 µM |
| CCOc1cc(-c2ccc(O)c(O)c2)nc2ccccc12 [CSMC-16, 4-ethoxy-2-(3,4-dihydroxyphenyl)quinoline] | 170 µM |
| CC(C)Oc1cc(-c2ccc(O)c(O)c2)nc2ccccc12 [CSMC-17, 4-isopropoxy-2-(3,4-dihydroxyphenyl)quinoline] | 298 µM |

Tested on: P-glycoprotein (MDR1)
Assay: BBB penetration
Type: in vitro ADME, canine
Details: dog, MDCK-MDR1
Method in brief: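 MDCK cells transfected with human MDR1 (P-gp) were grown to a confluent monolayer over 4 days. Test compound was added apically, and A→B transport was followed over 60 min; B→A transport was also measured. Compound on each side was quantified by GC/MS. Papp was calculated for both directions, and efflux ratio = Papp B→A/Papp A→B. High BBB potential: Papp A→B ≥3.0×10⁻⁶ cm/s and efflux <3.0.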

| Compound | Papp A→B at 60 min | efflux ratio at 60 min |
| --- | --- | --- |
| COc1cc(-c2oc3cc(C)c(C)cc3c(=O)c2O)ccc1O [CSMC-15, 6,7-dimethyl-3,4'-dihydroxy-3'-methoxyflavone] | 4.08 ×10⁻⁶ cm/s | 0.4 |
